What all share (format): functional
Holding throughout (conditions): read-out: ID50 (the source's name)

For assay [1], the system named is JAR. The experiment in a line: The compound was tested for cytotoxicity against human JAR, choriocarcinoma cell line. A digest of the protocol: (§1)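 JAR and LS174T cells (5×10^4 mL⁻¹, DMEM) exposed to compound at 0.5-800 μM, with no enzyme added. Solutions were freshly made and adjusted to pH 7.4. Dosing was repeated at the same concentration three times, 24 h apart. Duplicates. Viability was counted by hemocytometer 24 h after the last dose, relative to untreated controls.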

Assay [2] concerns LS174T. The assay can be described thus: The compound along with CPG2 was tested for cytotoxicity against human LS174T,colorectal cell line. A digest of the protocol:
(§2)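 JAR and LS174T cells (5×10^4 mL⁻¹, DMEM) exposed to prodrug at 0.5-800 μM, freshly made and adjusted to pH 7.4. Dosing was repeated at the same concentration three times, 24 h apart. CPG2 at 6 units mL⁻¹ final was added with each dose to generate active drug in situ. Duplicates. Viability was counted by hemocytometer 24 h after the last dose, relative to untreated controls.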

Assay [3] concerns LS174T. The experiment in a line: The compound was tested for cytotoxicity against human LS174T,colorectal cell line. A digest of the protocol:
as §1

Assay [4] relates to JAR. The experiment in a line: The compound along with CPG2 was tested for cytotoxicity against human JAR, choriocarcinoma cell line. In short, it runs like this:
as §2

Where only a bound is given, the exact number is not on record here.

Regarding `CS(=O)(=O)OCCN(CCOS(C)(=O)=O)c1ccc(C(=O)NC(CCC(=O)O)C(=O)O)cc1` (configuration not stated), the IC50 was more than 800 µM in the assay on JAR [1], 65 µM with LS174T [2], 800 µM in the assay with LS174T [3] and 60 µM in the assay with JAR [4].

With `O=C(O)CCC(NC(=O)c1ccc(N(CCCl)CCCl)cc1)C(=O)O` (configuration not stated), the IC50 in the assay on JAR [1] is more than 800 µM; in the assay with LS174T [2], 25 µM; with LS174T [3] it was more than 800 µM; in the assay with JAR [4], 8 µM.

For the molecule `CS(=O)(=O)OCCN(CCCl)c1ccc(C(=O)NC(CCC(=O)O)C(=O)O)cc1` (configuration not stated), the IC50 with JAR [1] was found to be 630 µM; in the assay with LS174T [2], 10 µM; with LS174T [3] it was 285 µM; in the assay with JAR [4], 10 µM.

Values taken from ChEMBL document CHEMBL1124826, “Novel prodrugs which are activated to cytotoxic alkylating agents by carboxypeptidase G2” (1990).
